Results: ChEMBL document CHEMBL1134377, “New synthesis of benzo-delta-carbolines, cryptolepines, and their salts: in vitro cytotoxic, antiplasmodial, and antitrypanosomal activities of delta-carbolines, benzo-delta-carbolines, and cryptolepines” (J Med Chem, 2001)
pIC50: −log10 of the molar value. Structures can show the parent of a compound that is named as a salt.

Columns and labels:
[1] = test system: L6; assay: In vitro cytotoxicity against L6 cells; format: functional, cell-based, Rattus norvegicus
[2] = test system: Plasmodium falciparum; assay: Antiplasmodial activity against chloroquine-resistant Plasmodium falciparum K1; format: functional, organism-based
Method in brief: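 K1 strain kept in continuous culture on human erythrocytes. Asynchronous cultures (1% parasitemia, 1% final hematocrit) exposed to serial dilutions of drug (DMSO stocks; final DMSO ≤0.2%) for 24 h at 37 °C. 0.5 µCi [3H]hypoxanthine per well was then added for a further 24 h. Inhibition is incorporation versus untreated controls on the same plate. IC50 taken from concentration-response curves, mean ± SD of several independent experiments.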

[3] = test system: Plasmodium falciparum; assay: Selectivity index against Plasmodium falciparum; format: functional
[4] = test system: Trypanosoma cruzi; assay: Antitrypanosomal activity against (Trypanosoma cruzi) trypomastigotes (concentration of compound tested on trypomastigote motility); format: functional, organism-based
Method in brief: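 Tulahuen LacZ clone 4 trypomastigotes harvested from infected murine L6 muscle cell cultures; 2-fold drug dilutions from 200 to 1.5 µM, 48 h; motility scored by microscopy; value is concentration with no detectable motility effect, mean of 2 independent experiments.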

[5] = test system: Trypanosoma cruzi; assay: Antitrypanosomal activity against Trypanosoma cruzi amastigotes; format: functional, organism-based
[6] = test system: Trypanosoma cruzi; assay: Antitrypanosomal activity against Trypanosoma cruzi epimastigotes; format: functional, organism-based
[7] = test system: Trypanosoma cruzi; assay: Index of selectivity was determined in Trypanosoma cruzi; format: functional
Method in brief: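 Ratio of IC50 on L6 cells to IC50 on intracellular amastigote proliferation of T. cruzi.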

[8] = In vitro cell survival assay on cancer KB cell lines; format: functional, cell-based, Homo sapiens
Method in brief: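 KB oral epidermoid carcinoma cells in MEM with 10% FCS, 25 000 cells/well; serial dilutions (DMSO or water) added at plating; 3 days at 37 °C, 5% CO2; viability by neutral red uptake 8-16 h, SDS lysis, absorbance 540 nm.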

Compound | pIC50 ([1]; Rattus norvegicus, L6) | pIC50 ([2]; Plasmodium falciparum) | IS [3] | pIC50 ([4]; Trypanosoma cruzi) | pIC50 ([5]; Trypanosoma cruzi) | pIC50 ([6]; Trypanosoma cruzi) | IS [7] | pIC50 ([8]; Homo sapiens, KB) | pIC50 ([1]; l6) | pIC50 [2] | pIC50 [4] | pIC50 [5] | pIC50 [6] | pIC50 ([8]; kb)
c1csc(-c2cnc3c(c2)[nH]c2ccccc23)c1 | 4.27 | 4.77 | 3.2 | 3.70 | 5.08 | 5.17 | 6.4 |  |  |  |  |  |  | 
C[n+]1c2ccccc2cc2[nH]c3ccccc3c21.O=S(=O)([O-])C(F)(F)F | 5.09 | 6.48 | 24.5 | 4.30 | 6.90 | 5.89 | 64.8 |  |  |  |  |  |  | 
CC(C)c1c2nc3ccccc3c-2n(C)c2ccccc12 | 4.62 | 5.66 | 10.6 |  |  |  |  | 5.19 |  |  |  |  |  | 
Cc1c2nc3ccccc3c-2n(C)c2ccccc12 | 5.43 | 7.00 | 41.9 |  |  |  |  | 6.28 |  |  |  |  |  | 
CCc1c2nc3ccccc3c-2[nH]c2ccccc12 | 4.67 | 4.51 | 0.7 | 5.20 | 5.24 | 5.55 | 3.8 | 4.40 |  |  |  |  |  | 
Cc1c2ccccc2[n+](C)c2c1[nH]c1ccccc12 |  |  |  |  |  |  |  | 6.38 |  |  |  |  |  | 
c1ccc2nc(-c3cc[nH]c4c5ccccc5nc3-4)ccc2c1 | 4.38 | 4.79 | 2.6 | 4.00 | 5.19 | 4.58 | 6.5 |  |  |  |  |  |  | 
CCc1c2ccccc2[n+](C)c2c1[nH]c1ccccc12 |  |  |  |  |  |  |  | 5.82 |  |  |  |  |  | 
c1ccc(-c2cc[nH]c3c4ccccc4nc2-3)cc1 | 4.84 | 4.41 | 0.4 | 4.60 | 4.92 | 4.95 | 1.2 |  |  |  |  |  |  | 
c1ccc2c(c1)[nH]c1cccnc12 | 3.64 | 3.98 | 2.2 | 4.00 | 4.63 | 4.63 | 9.7 |  |  |  |  |  |  | 
c1ccc(-c2c[nH]c3c4ccccc4nc-3c2-c2ccccc2)cc1 | < 3.81 | 3.59 | >0.6 | 4.00 | 3.96 | < 3.51 | >1.5 |  |  |  |  |  |  | 
Oc1ccc2[nH]c3cccnc3c2c1 | 3.63 | 4.25 | 4.2 | 3.70 | 3.91 | 3.89 | 1.9 |  |  |  |  |  |  | 
Cc1cc[nH]c2c3ccccc3nc1-2 | 4.08 | 4.34 | 1.8 | 4.00 | 4.98 | 5.18 | 7.9 |  |  |  |  |  |  | 
c1csc(-c2ccnc3c2[nH]c2ccccc23)c1 | 5.74 | 4.83 | 0.12 | 3.70 | 5.74 | 4.95 | 1 |  |  |  |  |  |  | 
Cc1c(-c2ccccc2)c[nH]c2c3ccccc3nc1-2 | 4.67 | 4.63 | 0.9 | 5.20 | 5.72 | 5.64 | 11.2 |  |  |  |  |  |  | 
c1ccc(-c2cc[nH]c3c4ccccc4nc2-3)nc1 | 4.12 | 4.48 | 2.3 | 4.60 | 4.73 | 4.23 | 4 |  |  |  |  |  |  | 
c1ccc(-c2c3nc4ccccc4c-3[nH]c3ccccc23)cc1 |  |  |  |  |  |  |  | < 4.00 |  |  |  |  |  | 

Compound | pIC50 ([1]; Rattus norvegicus, L6) | pIC50 ([2]; Plasmodium falciparum) | IS [3] | pIC50 ([4]; Trypanosoma cruzi) | pIC50 ([5]; Trypanosoma cruzi) | pIC50 ([6]; Trypanosoma cruzi) | IS [7] | pIC50 ([8]; Homo sapiens, KB) | pIC50 ([1]; l6) | pIC50 [2] | pIC50 [4] | pIC50 [5] | pIC50 [6] | pIC50 ([8]; kb)
CC(C)c1c2ccccc2[n+](C)c2c1[nH]c1ccccc12 |  |  |  |  |  |  |  | 5.03 |  |  |  |  |  | 
C[n+]1cccc2[nH]c3ccccc3c21.[Cl-] | < 3.64 | 5.80 | > 138 | 3.70 | 3.72 | 3.37 | >1 |  |  |  |  |  |  | 
Cn1cccc2nc3ccccc3c1-2 | < 3.66 | 5.66 | >100 | 3.70 | 3.59 | < 3.26 | >1 |  |  |  |  |  |  | 
Nc1ccccc1-c1c[nH]c2c3ccccc3nc-2c1 | 4.84 | 4.53 | 0.5 | 4.30 | 4.95 | 4.98 | 1.3 |  |  |  |  |  |  | 
c1ccc(-c2c[nH]c3c4ccccc4nc-3c2)nc1 | 3.69 | 4.66 | 9.2 | 4.30 | 4.68 | 4.30 | 9.8 |  |  |  |  |  |  | 
Cn1c2c3ccccc3nc-2c(-c2ccccc2)c2ccccc21 | 5.26 | 5.96 | 5.5 | 5.82 | 6.47 | 6.64 | 16.6 | 6.12 |  |  |  |  |  | 
c1ccc(-c2c[nH]c3c4ccccc4nc-3c2)cc1 | 4.43 | 3.89 | 0.3 | 3.70 | 5.07 |  | 4.3 |  |  |  |  |  |  | 
CCc1cc[nH]c2c3ccccc3nc1-2 | 4.35 | 4.18 | 0.7 | 4.30 | 4.91 | 4.67 | 3.7 |  |  |  |  |  |  | 
Nc1ccccc1-c1cc[nH]c2c3ccccc3nc1-2 | 4.79 | 4.62 | 0.7 | 4.30 | 4.72 | 4.46 | 0.9 |  |  |  |  |  |  | 
CC(C)c1c2nc3ccccc3c-2[nH]c2ccccc12 |  |  |  |  |  |  |  | 4.24 |  |  |  |  |  | 
O=C(c1c2nc3ccccc3c-2[nH]c2ccccc12)c1c2nc3ccccc3c-2[nH]c2ccccc12 | 4.82 | 5.19 | 2.4 | 4.00 | 5.24 | < 3.70 | 2.7 |  |  |  |  |  |  | 
CCc1c2ccccc2[n+](C)c2c1[nH]c1ccccc12.O=S(=O)([O-])C(F)(F)F | 5.17 | 6.32 | 14.1 | 4.30 | 6.41 | 6.47 | 17.4 |  |  |  |  |  |  | 
C[n+]1cccc2[nH]c3ccccc3c21.O=S(=O)([O-])C(F)(F)F |  |  | >100 |  |  |  | >1 |  | < 3.82 | 5.82 | 4.00 | 3.70 | < 3.52 | 
c1ccc2nc(-c3c[nH]c4c5ccccc5nc-4c3)ccc2c1 | 4.64 | 4.85 | 1.6 |  | 5.48 | 4.73 | 6.9 |  |  |  |  |  |  | 
C[n+]1c2ccccc2c(-c2ccccc2)c2[nH]c3ccccc3c21.O=S(=O)([O-])C(F)(F)F | 5.17 | 5.96 | 6.2 | 4.90 | 6.06 | 6.27 | 7.7 |  |  |  |  |  |  | 
C[n+]1c2ccccc2cc2[n-]c3ccccc3c21 [CRYPTOLEPINE HYDROCHLORIDE] |  |  |  |  |  |  |  |  |  |  |  |  |  | 5.76
C[n+]1c2ccccc2cc2[n-]c3ccccc3c21 [CRYPTOLEPINE] |  |  |  |  |  |  |  | 5.82 |  |  |  |  |  | 
